Assays:
[1] = melting temperature; fluorescence melt of hairpins on a sequencing array, two-state fit, raised by 9.35 °C to match UV melts; settings: sodium 0.088 M
In short: (§1)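 Cy3 signals were normalised both to pre-quench Cy3 and to control constructs. They came from library hairpins carrying annealed Cy3 and quencher oligos on a sequenced MiSeq flow cell, imaged in 50 mM Na-HEPES pH 8.0, 25 mM NaCl, in 2.5 °C steps up to 60 °C. Bootstrapped two-state fits gave melting temperature and folding enthalpy, and four replicates were combined by inverse variance. Fitted temperatures were then raised by 9.35 °C to match UV melts.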

[2] = folding enthalpy; higher = less favourable; fluorescence melt of hairpins on a sequencing array, two-state fit; settings: sodium 0.088 M
In short: as §1

Row | Sequence | Tm [1] | folding enthalpy [2]
1 | GATCACCACGGTGATC ((((((....)))))) | 62.9 °C | -41.4 kcal/mol
2 | GTTTTGGGAAACCAAAGC (.(((((....))))).) | 41 °C | -29.8 kcal/mol
3 | GATCTGGGTTCAGATC ((((((....)))))) | 49.4 °C | -43.3 kcal/mol
4 | GGATGGCCGAAAGGCTCC (((..(((....)))))) | 37.3 °C | -11.6 kcal/mol
5 | CGATATCGGAAACGATCG (((..(((....)))))) | 35.3 °C | -16.8 kcal/mol
6 | GGAGGCGAAAGCCTTCC ((((((....))).))) | 57.9 °C | -13.5 kcal/mol
7 | GCTATGCGAAAGCAACGC ((..(((....)))..)) | 39.1 °C | -10.5 kcal/mol
8 | GCAAAGCGAAAGCCTCGC ((.(.((....)).).)) | 27.9 °C | -7.59 kcal/mol
9 | CGTCACCGGAAACGGACG (((..(((....)))))) | 36.4 °C | -21.6 kcal/mol
10 | GGTTTCGAAAGAACACC ((((((....))).))) | 37.6 °C | -26.8 kcal/mol
11 | GCATTGCGAAAGCCAGGC ((.(.((....)).).)) | 38.5 °C | -17.6 kcal/mol
12 | GGGGCCGAAAGGCTGCCC ((((((....)))..))) | 46.4 °C | -14.2 kcal/mol
13 | GATTCGGGAAACCGGATC (((.(((....))).))) | 49.3 °C | -39.6 kcal/mol
14 | GGCCACGCGAAAGCGGCC (((..(((....)))))) | 62.5 °C | -19 kcal/mol
15 | CACAAGAAATTGTG (((((....))))) | 37.6 °C | -21.7 kcal/mol
16 | GTACACGAAAGTGTGTAC ((((((....)))..))) | 46 °C | -13.8 kcal/mol
17 | GATCGCTAGTGCGATC ((((((....)))))) | 67 °C | -35.2 kcal/mol
18 | GATCCTTACGAGGATC ((((((....)))))) | 53.2 °C | -39.9 kcal/mol
19 | GCGGATTTCCGC ((((....)))) | 64.6 °C | -22.4 kcal/mol
20 | GATCTAAAAGTAGATC ((((((....)))))) | 29.6 °C | -17.5 kcal/mol
21 | GTTAAGCGAAAGCTAAC (((.(((....)))))) | 44.4 °C | -18.5 kcal/mol
22 | GATCAGGTTCCTGATC ((((((....)))))) | 53.7 °C | -47.5 kcal/mol
23 | GCAGAGCGAAAGCCCGGC ((.(.((....)).).)) | 44.8 °C | -17.9 kcal/mol
24 | GATGGGGGAAACTCCATC (((((.(....).))))) | 49.2 °C | -32.9 kcal/mol

Row | Sequence | Tm [1] | folding enthalpy [2]
25 | GATCCTAATGAGGATC ((((((....)))))) | 50.5 °C | -34.1 kcal/mol
26 | GATAAACGAAAGTTAATC (((.(((....))).))) | 34.4 °C | -16 kcal/mol
27 | GATCATGCGAAAGCAATC (((..(((....)))))) | 22.5 °C | -9.85 kcal/mol
28 | GATCGCGCGAAAGCGATC (((..(((....)))))) | 60.1 °C | -25.8 kcal/mol
29 | GATCCCACGTGGGATC ((((((....)))))) | 60.3 °C | -45.1 kcal/mol
30 | GCGAGGCGAAAGCGACGC (((..((....))..))) | 62.1 °C | -25.4 kcal/mol
31 | GCCATGCGAAAGCACGGC (((.(((....))).))) | 56.9 °C | -49.1 kcal/mol
32 | GCACCAGCGAAAGCTTGC (((..(((....)))))) | 38.1 °C | -11.8 kcal/mol
33 | GATGGCGGAAACGTCGTC ((.(.((....)).).)) | 45.4 °C | -29.6 kcal/mol
34 | GCCACCACGAAAGTGGGC (((..(((....)))))) | 46 °C | -9.17 kcal/mol
35 | GCTTCCGAAAGGATAGC ((((((....))).))) | 48.7 °C | -24.9 kcal/mol
36 | GATCACCGGTGTGATC ((((((....)))))) | 54.8 °C | -38 kcal/mol
37 | GGGCCCGGAAACGGACCC (((.(((....))).))) | 58.8 °C | -39.3 kcal/mol
38 | GGTGTCGAAAGACACACC ((((((....)))..))) | 52.5 °C | -9.34 kcal/mol
39 | GGCCTTGGAAACAAAGCC (((.(((....))).))) | 38.9 °C | -25.8 kcal/mol
40 | GCAATGCGAAAGCATGGC ((.((((....)))).)) | 65.2 °C | -34 kcal/mol
41 | CGTTCACGGAAACGTACG (((..(((....)))))) | 39 °C | -15.2 kcal/mol
42 | GTTAAACCGAAAGGTAAC (((..(((....)))))) | 29.9 °C | -15.2 kcal/mol
43 | GTAGTGGGAAACCACCAC ((.((((....)))).)) | 33.5 °C | -16.3 kcal/mol
44 | GATCGTGGAGACGATC ((((((....)))))) | 57.8 °C | -42.4 kcal/mol
45 | GCGACTGGAAACGGTTGC ((.((.(....).)).)) | 43.9 °C | -32.1 kcal/mol
46 | GTATTCGAAAGAATATAC ((((((....)))..))) | 33.5 °C | -13.8 kcal/mol
47 | GCGTCCCCACGC ((((....)))) | 51.1 °C | -21 kcal/mol
48 | GGTCTTGAAAAAGACC ((((((....)))))) | 57.2 °C | -40.4 kcal/mol

Row | Sequence | Tm [1] | folding enthalpy [2]
49 | GAGTGCGAAAGCACACTC ((((((....)))..))) | 58.6 °C | -12.6 kcal/mol
50 | GGCTGCGAAAGCATGGCC ((((((....)))..))) | 54.6 °C | -31.8 kcal/mol
51 | GTTCAGCGAAAGCTAAC (((.(((....)))))) | 36.4 °C | -13.8 kcal/mol
52 | GTACTCGAAAGAGGTAC ((((((....))).))) | 42.7 °C | -21.1 kcal/mol
53 | GTACAGCGAAAGCTATAC (((.(((....))).))) | 36.9 °C | -18 kcal/mol
54 | GGATCCGAAAGGAGTCC ((((((....))).))) | 47.9 °C | -18.5 kcal/mol
55 | GCGTAGGAAACTACGC ((((((....)))))) | 67.1 °C | -31.2 kcal/mol
56 | CTCTTGAAAAAGAG (((((....))))) | 36.2 °C | -10.4 kcal/mol
57 | GATCATTGCAATGATC ((((((....)))))) | 52.3 °C | -44.8 kcal/mol
58 | CGCGACCGGAAACGGGCG (((..(((....)))))) | 60 °C | -11.7 kcal/mol
59 | CGTGCGGAAACGCCTACG ((((((....)))..))) | 39.1 °C | -15.3 kcal/mol
60 | GATCCGCCTACGGATC ((((((....)))))) | 59.6 °C | -37.9 kcal/mol
61 | GATCCCCGTCGGGATC ((((((....)))))) | 62.8 °C | -32.4 kcal/mol
62 | GGTTTTCGAAAGAAGACC (((.(((....))).))) | 48.1 °C | -31.4 kcal/mol
63 | GCCTTCGAAAGAACCGGC ((((((....)))..))) | 33.9 °C | -19.4 kcal/mol
64 | GATCGAGGTTTCGATC ((((((....)))))) | 53.2 °C | -44.7 kcal/mol
65 | GATCTTTGCTAAGATC ((((((....)))))) | 46 °C | -35.8 kcal/mol
66 | GTCCCCGGAAACGGAGAC (((.(((....))).))) | 47.7 °C | -28 kcal/mol
67 | GGTTTTCGAAAGAATACC (((.(((....))).))) | 42.3 °C | -30.8 kcal/mol
68 | GCCGGTGGAAACACCGAC (.(((((....))))).) | 55.3 °C | -12.4 kcal/mol
69 | GATCCATCTATGGATC ((((((....)))))) | 55.8 °C | -39.3 kcal/mol
70 | GATCGGACTCCCGATC ((((((....)))))) | 53.8 °C | -35.3 kcal/mol
71 | GGGCTCGAAAGAGACCC ((((((....))).))) | 66.8 °C | -20.9 kcal/mol
72 | GGCAGTCCGAAAGGAGCC (((..(((....)))))) | 47.4 °C | -22.1 kcal/mol

Row | Sequence | Tm [1] | folding enthalpy [2]
73 | GTTCACGAAAGTGAAAC ((((((....))).))) | 46.1 °C | -16.3 kcal/mol
74 | GCGTACCGAAAGGTTCGC (((.(((....))).))) | 63 °C | -50.5 kcal/mol
75 | TGTCCGAAAGGACA (((((....))))) | 68.8 °C | -13.6 kcal/mol
76 | GGTGAAGGAAACTTTACC (((.(((....))).))) | 39 °C | -31.6 kcal/mol
77 | GCGATAATTCGC ((((....)))) | 48.2 °C | -23.5 kcal/mol
78 | GATCAGCAACTGATC ((((((...)))))) | 45.6 °C | -33.8 kcal/mol
79 | GGCCTTGGAAACGAGGTC (.(((.(....).))).) | 43.2 °C | -31.3 kcal/mol
80 | GTAGGCCCGAAAGGGTAC (((..(((....)))))) | 32.9 °C | -11.1 kcal/mol
81 | GATCCTATGAAGGATC ((((((....)))))) | 51 °C | -34 kcal/mol
82 | GATCTACCGCTAGATC ((((((....)))))) | 40 °C | -29.4 kcal/mol
83 | GGTACCGAAAGGTACACC ((((((....)))..))) | 51.7 °C | -9.32 kcal/mol
84 | GTGGATGGAAACGTCTAC ((.((.(....).)).)) | 32.5 °C | -19.8 kcal/mol
85 | GGTTCGGGAAACTGAACC (((((.(....).))))) | 53.2 °C | -47.2 kcal/mol
86 | GTAGGCCGAAAGGCATAC (((.(((....))).))) | 61.9 °C | -33.2 kcal/mol
87 | GATCAGGACCTGATC ((((((...)))))) | 49.6 °C | -40.4 kcal/mol
88 | GCAGACGAAAGTCATTGC ((((((....)))..))) | 37.1 °C | -16.5 kcal/mol
89 | GATCAGTATCCTGATC ((((((....)))))) | 48.7 °C | -33.3 kcal/mol
90 | GATCCCACGAGGGATC ((((((....)))))) | 63.5 °C | -34.5 kcal/mol
91 | GCTCCTGGAAACAGGGGC ((.((((....)))).)) | 57.4 °C | -39.6 kcal/mol
92 | GCGCAGCGAAAGCTATGC ((..(((....)))..)) | 39.3 °C | -7.11 kcal/mol
93 | GCGCACCGAAAGGTTCGC (((.(((....))).))) | 61.4 °C | -40.3 kcal/mol

Source: the array DNA melting data of Ke et al. (doi:10.1101/2024.01.08.574731)
